Laboratory results from PubChem BioAssay AID617 (SRMLSC, 2007).

Test system: E. coli BW25113 ΔtolC growth inhibition, OD615
Assay: E. coli ΔtolC antibacterial growth inhibition – strain BW25113 ΔtolC::kan, dose response (AID 617)
Outline: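 System: E. coli BW25113 ΔtolC::kan bacteria. Amount: 1:1000 diluted subculture inoculum. Medium: LB broth supplemented with kanamycin at 50 µg/mL. Compound dosing: serial dilution series of compound. Schedule: 20 h exposure at 37 °C. Detection: OD615. Measure: IC50 of bacterial growth inhibition. Benchmarks: chloramphenicol control, 30 µM final.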

| Compound | IC50 [µM] |
| --- | --- |
| CCN(CCCNC(=O)c1[nH]c(C)c(C(C)=O)c1C)c1cccc(C)c1 | 8.23 |
| COc1ccc(CCNC(=O)c2cc3sc(Cl)cc3n2C)cc1OC | 30.8 |
| C=C(C)COc1ccc(-c2nc(N)ncc2-c2ccc(OC)cc2)c(O)c1 | 10.2 |
| CC(Nc1ccc(Br)cn1)c1cc(Cl)ccc1O (configuration not stated) | 5.61 |
| CCCCCn1c(CN2CCN(c3cccc(Cl)c3)CC2)nc2c1c(=O)n(C)c(=O)n2C | 15.2 |
| Cc1ccccc1-c1nnc(SCc2ccccc2F)o1 | 25.8 |
| Cc1[nH]c2ccccc2c1NC(=O)CN1CCN(c2cccc(C(F)(F)F)c2)CC1 | 12.5 |
| CCCCOc1[nH]c2nc(-c3ccco3)n(Cc3ccco3)c(=N)c2c1C#N | 12 |
| COc1ccc(Cn2nnnc2C(C(C)C)N2CCc3ccccc32)cc1 (configuration not stated) | 12.7 |
| COc1ccc(-n2cnc3cc(NCc4cccs4)ccc32)cc1 | 10.6 |
| CCCCOc1ccccc1Cn1c(=O)oc2ccc(C)cc21 | 16.4 |
| COc1ccc(-c2cnc(SCC(=O)Nc3ccc4c(c3)OCO4)n2Cc2ccco2)cc1 | 11.1 |
| CC1Cc2cc(-c3csc(NC(=O)Cc4cccs4)n3)ccc2N1S(C)(=O)=O (configuration not stated) | 15.3 |
| CSc1nc(N2CCOCC2)c2c3c(sc2n1)CCCC3 | 11.9 |
| CN(C)S(=O)(=O)N(Cc1ccc(Br)cc1)c1ccccc1 | 12.9 |
| Cc1cc(C)n(-c2nc(NC(C)C)nc(NC(C)C)n2)n1 | 2.96 |
| Cc1ccc2c(c1)NC(=O)C(CC(=O)NCCCN1CCN(c3cc(Cl)ccc3C)CC1)O2 (configuration not stated) | 2.67 |
| O=C(Nc1ccc(S(=O)(=O)N2CCCc3ccccc32)cc1)C1CCCO1 (configuration not stated) | 19.6 |
| Cc1nn(-c2ccc(F)cc2)c2sc(C(=O)N3CCCCCC3)cc12 | 20.2 |
| CCCOc1ccc(C2C(C(=O)c3ccc(C)o3)=C(O)C(=O)N2Cc2cccnc2)cc1 (configuration not stated) | 36.1 |
| Cc1ccc(C)n1-n1cnc2sc(-c3ccccc3)cc2c1=O | 7.12 |
| CCOC(=O)N1CCC(Nc2nc3ccccc3nc2NS(=O)(=O)c2ccc(Cl)cc2)CC1 | 5.49 |
| Cc1ccc(Cn2c(SCC(C)C)nc3c2c(=O)n(C)c(=O)n3C)cc1 | 89.6 |

| Compound | IC50 [µM] |
| --- | --- |
| CCCCCn1c(-c2ccco2)nc2nc3ccccc3nc21 | 84.8 |
| COc1ccc(-c2nnc(NC(=O)c3ccc(S(=O)(=O)N4CCc5ccccc5C4)cc3)o2)cc1 | 0.22 |
| Cn1cc(SCC(=O)Nc2nc3ccccc3s2)c2ccccc21 | 9.23 |
| COc1ccc(C(C(O)C(=O)c2c[nH]c3ccccc23)N2CCN(c3ccc(OC)cc3)CC2)cc1 (configuration not stated) | 11.3 |
| Cc1cccc(S(=O)(=O)Nc2nc3ccccc3nc2NCc2ccco2)c1 | 6.92 |
| Cc1nn(Cc2ccc(Cl)cc2)c(C)c1NC(=O)c1noc2c1CCCCC2 | 13.4 |
| Cc1csc(NC(=O)CSc2ncnc3c2cnn3-c2ccccc2Cl)n1 | 16.4 |
| CCOC(=O)N1CCN(S(=O)(=O)c2ccc(OCC)c3ccccc23)CC1 | 14.2 |
| Cc1cc(Nc2ccccc2)nc(-c2ccccc2O)n1 | 15.4 |
| N#Cc1nc(-c2ccc(OCc3ccccc3)cc2)oc1NCCCN1CCOCC1 | 25.9 |
| Cc1cc(N2CCN(C(c3ccccc3)c3ccccc3)CC2)n2ncnc2n1 | 26.6 |
| CCOc1ccc(NS(=O)(=O)c2ccc3[nH]cc(C(=O)NC(C)CC)c(=O)c3c2)cc1 (configuration not stated) | 11.1 |
| CCCOc1ccc(C(=O)N2CCN(c3ccc(NC(=O)CC)cc3Cl)CC2)cc1 | 14.6 |
| CN(c1ccccc1)c1nc(N2CCCC2)nc(-n2ccnc2)n1 | 4.03 |
| CN(c1cccc(NC(=O)Nc2cccc(Cl)c2)c1)S(C)(=O)=O | 12.7 |
| CCCOc1ccccc1C1CC(=O)Nc2cc3c(cc21)OCCO3 (configuration not stated) | 24.1 |
| CCOC(=O)c1cnc(-n2nc(C)cc2C)nc1N(CC)CC | 12.3 |
| CCOC(=O)c1c(NC(=O)CSc2nnc(C)c(=O)[nH]2)sc2c1CCC2 | 10.6 |
| CC(C)OCCCNc1ncnc2c1[nH]c1ccc(F)cc12 | 7.21 |
| N#Cc1nc(-c2ccc(OCc3ccccc3Cl)cc2)oc1NCCCn1ccnc1 | 5.13 |
| O=S(=O)(c1ccccc1)c1nc(-c2ccco2)oc1N1CCCCCC1 | 11.2 |
| COc1ccc(-c2noc(CCCc3ccccc3)n2)cc1OC | 23.1 |
| Cc1cccc(N2CCN(C(=O)Cc3c(C(=O)O)[nH]c4ccc(Cl)cc34)CC2)c1C | 7.52 |

| Compound | IC50 [µM] |
| --- | --- |
| Cc1cc(N2CCC(C(=O)Nc3ccc(F)cc3)CC2)nc(-c2ccccc2)n1 | 22.5 |
| CCOC(=O)c1c(NS(=O)(=O)c2cccc(OC)c2)sc2c1CCC2 | 56.2 |
| O=C(c1cc2nc(-c3ccco3)cc(C(F)(F)F)n2n1)N1CCN(c2ccc(F)cc2)CC1 | 10.2 |
| CCCc1nc2ccccc2c(=O)n1NC(=O)c1c(O)c2ccccc2[nH]c1=O | 5.73 |
| O=C1OC(c2ccc(O)cc2)(c2ccc(O)cc2)c2ccccc21 | 4.01 |
| CCN(CC)c1ccc(C(=O)Nc2cccc(F)c2)cc1 | 8.06 |
| COc1ccc(S(=O)(=O)C(C#N)c2nc3ccccc3nc2N2CCCC(C)C2)cc1 (configuration not stated) | 6.97 |
| COc1ccc(Oc2cn[nH]c2-c2ccc(O)cc2O)cc1 | 7.86 |
| CCC1CCCCN1S(=O)(=O)c1ccc2c(c1)CCN2C(=O)C1CCC1 (configuration not stated) | 14.7 |
| CCCc1nc2sc3ccccc3c(=O)c2c(=O)n1Cc1ccco1 | 5.73 |
| O=C(Nc1cccc(Cl)c1)N(CCN1CCOCC1)Cc1cccc(Cl)c1 | 6.44 |
| Cc1onc(-c2ccccc2)c1C(=O)Nc1sc2c(c1C#N)CCC2 | 10.1 |
| O=C(Cc1ccc(Br)cc1)c1ccc(O)cc1O | 7.26 |
| CCCCOc1ccc(S(=O)(=O)N2CCCCCC2)cc1 | 23.8 |
| O=C(CCc1nc(-c2ccccc2F)no1)Nc1ccc(Oc2ccccc2)cc1 | 9.55 |
| Cc1sc2nc(CN(Cc3cccs3)C(=O)NC3CCCCC3)[nH]c(=O)c2c1C | 6.91 |
| N#C/C(=C\C1CC=CCC1)c1nc2ccccc2[nH]1 (configuration not stated) | 36.9 |
| CCn1c(C(=O)OC)cc2c1ccn2-c1ccc(F)cc1 | 17.2 |
| CCn1cc(C(=O)O)c(=O)c2cc(OC)ccc21 | 9.67 |
| COc1ccc2nc(NC(=O)C3COc4ccccc4O3)sc2c1 (configuration not stated) | 14.5 |
| Cc1csc(NC(=O)c2cccc(Cn3nc(C)c(Br)c3C)c2)n1 | 10.3 |
| O=C(Nc1cnn(Cc2ccc(Cl)cc2Cl)c1)c1noc2c1CCCC2 | 8.39 |
| Cc1cccn2c(=O)c3c(nc12)N1CCC(Cc2ccccc2)CC1C1(C3)C(=O)N(C)C(=O)N(C)C1=O (configuration not stated) | 17.7 |

| Compound | IC50 [µM] |
| --- | --- |
| Cc1cc(C(=O)OCc2nnc(-c3ccccc3)o2)c(C)n1-c1ccccc1 | 9.88 |
| COC(=O)c1c(NC(=O)CCc2ccc(C)o2)sc(C)c1C | 26.8 |
| COc1ccc2c(c1)sc1nc(-c3ccccc3)cn12 | 12.2 |
| COc1ccc(-c2noc(CN3CCC(Cc4ccccc4)CC3)n2)cc1 | 17.2 |
| COc1ccccc1N1CCN(Cc2nc(N)nc(Nc3ccc(C)c(Cl)c3)n2)CC1 | 9.02 |
| Cc1ccc(-c2nnc(N3CCN(c4ccccn4)CC3)c3ccccc23)cc1 | 4.28 |
| CCOC(=O)c1c(-c2cccs2)csc1NC(=O)CN1CC(C)OC(C)C1 (configuration not stated) | 24.8 |
| C=CCNc1ncnc2c1[nH]c1ccc(C)cc12 | 2.38 |
| C=CCc1c(C)nc(SCc2nc3ccccc3c(=O)[nH]2)[nH]c1=O | 6.54 |
| CC(=O)Nc1cccc(NC(=O)CSc2ncc(-c3ccc(Cl)cc3)n2Cc2ccco2)c1 | 2.99 |
| O=C1C2=C(Nc3ccccc3SC2c2ccco2)c2ccccc21 (configuration not stated) | < 0.2 |
| CC1CCc2c(C(=O)Oc3cccc(-n4cnnn4)c3)csc2C1 (configuration not stated) | 20.2 |
| N#Cc1cn(Cc2ccccc2)c2ccccc12 | 15.3 |
| COc1cccc(NC(=O)N2CCN(c3cccc(C)c3C)CC2)c1 | 13.4 |
| O=c1[nH]c(=O)n(C2CCCCCC2)c(O)c1C=NCc1ccc(F)cc1 | 14.6 |
| CC1(C)C(=O)OC(c2cc(Br)ccc2O)C(C)(C)C1=O (configuration not stated) | 15.4 |
| COc1ccc(NC(=O)N(C2CCCCC2)C(C)c2ccco2)c(OC)c1 (configuration not stated) | 15 |
| Cc1cc(C)c(C#N)c(SCS(=O)c2ccc(C(C)(C)C)cc2)n1 (configuration not stated) | 40.1 |
| CCOC(=O)c1[nH]c2ccc(F)cc2c1NC(=O)CN1CCN(C/C=C/c2ccccc2)CC1 | 14.8 |
| N/C(=N/O)c1nc(N2CCCC2)nc(N(c2ccccc2)c2ccccc2)n1 | 10.9 |
| Oc1c(C(c2cccs2)N2CCN(c3cccc(Cl)c3)CC2)sc2ncnn12 (configuration not stated) | 13.9 |
| CCN(c1ccccc1)S(=O)(=O)c1ccc(C(=O)Nc2nnc(COC)o2)cc1 | 3.23 |
| COc1ccc(CN(C(=O)CN2C(=O)COc3ccccc32)C2CCCC2)c(OC)c1 | 19.1 |

| Compound | IC50 [µM] |
| --- | --- |
| CC(C)N(Cc1nc(-c2ccccc2)no1)C(=O)c1ccc(Cl)cc1 | 19.5 |
| O=C(Nc1sc2c(c1C(=O)O)CCC2)c1cccs1 | 13.8 |
| c1ccc(CCc2ccccc2-c2nc(-c3cccnc3)no2)cc1 | 11.9 |
| Cc1ccc2[nH]c(=O)c(CN(Cc3ccc4c(c3)OCO4)Cc3nnnn3C3CCCC3)cc2c1 | 42.3 |
| Cc1nn(Cc2ccccc2)c(C)c1C(=O)OCC(=O)c1cc(C)n(C2CC2)c1C | 11.3 |
| CCOC(=O)c1cc2cc(-c3c(C(=O)OCC)oc4cc(O)cc(O)c4c3=O)ccc2o1 | 7.59 |
| COc1ccccc1-c1cc(C(=O)NCc2ccccc2)no1 | 17.1 |
| CC(C)C(c1nnnn1C1CCCC1)N1c2ccccc2CC1C (configuration not stated) | 20.8 |
| CS(=O)c1nc(-c2ccc(Br)cc2)cc(-c2ccccc2)c1C#N (configuration not stated) | 10.4 |
| Cc1cccn2c(=O)c3cc(C(=O)NCc4ccco4)c(=N)n(CCc4ccccc4)c3nc12 | 43.1 |
| Cc1ccc2cc(CN(Cc3ccccc3)Cc3nnnn3C3CCCC3)c(=O)[nH]c2c1 | 11.6 |
| COc1ccc2nc(NC(=O)CSc3nnnn3C3CCCCC3)sc2c1 | 63.6 |
| O=C(Nc1ccccc1N1CCCCC1)c1cccs1 | 12.8 |
| CCOC(=O)N1CCN(C(=O)COc2ccc(S(=O)(=O)Nc3ccc(OCC)cc3)cc2)CC1 | 2 |
| Cc1noc(C)c1C(=O)Nc1sc(C)c(-c2ccccc2)c1C#N | 9.36 |
| Cc1cc(OCCCC(=O)N2CCCCC2)cc(C)c1Cl | 28.2 |
| O=C(Oc1ccccc1)c1cc2ccccc2o1 | 23.1 |
| N#CC1=C(N)NC(SCc2ccccc2)=C(C#N)C12CCCCC2 | 2.12 |
| O=C(Nc1ccc(Cl)c(Cl)c1)OCc1cccnc1 | 13.8 |
| CCOC(=O)c1c(NC(=O)CN2CCCCC2)sc2c1CCN(C(=O)OCC)C2 | 10.7 |
